Tests used:
[1] = target: T1, ATP-dependent RNA helicase DDX3X (Homo sapiens, UniProt O00571); test: Inhibition of full length His-tagged human DDX3X expressed in Escherichia coli assessed as reduction in DDX3X helicase activity using FAM-labeled double stranded RNA as substrate after 40 mins by FRET assay relative to control
In short: (§1)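 Recombinant His-tagged full-length DDX3X expressed in E. coli, Ni-NTA purified. Unwinding of FAM-labelled dsRNA, with capture strand at 100 nM, in Tris-HCl pH 8, 70 mM KCl, 2 mM MgCl2, 2 mM DTT, 2 mM ATP. Started with DDX3X, 37°C, 40 min, fluorescence read every 30 s. Initial slope gives unwinding rate; IC50 by nonlinear regression of triplicates.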

[2] = Cytotoxicity against human HuH7 cells after 3 days by MTT assay; format: cell-based, Huh-7; details: human, HuH7 cells
In short: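 Huh7 cells (2.5 × 10^4 per well) adhered overnight. Confluent monolayers washed, then treated with compound (final 100–0.01 μM) or DMSO control for 3 days at 37°C. Viability by MTT, absorbance 570 nm, expressed relative to DMSO-treated cells.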

West Nile virus [3] = test: Antiviral activity against West Nile virus infected in human HuH7 cells incubated for 4 days by crystal violet staining based plaque reduction assay; format: functional, organism-based; details: Huh-7, 96 h
In short: (§2)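 Huh7 cells (2.5 × 10^5 per well, overnight) infected with lineage 2 WNV at MOI 0.1 for 1 h at 37°C, washed, then compound added in 10-fold dilutions (final 100–0.01 μM) with DMSO as virus control. Agarose overlay, 4 days at 37°C, methanol fixation, crystal violet staining. PFU relative to DMSO; IC50 by exponential fit at 50% PFU. Duplicates, repeated at least twice.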

[4] = Apparent permeability of the compound by PAMPA; format: ADME
In short: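 PAMPA: 0.5 mM donor solution in pH 7.4 phosphate buffer, diluted from 1 mM DMSO stock. Filter coated with 1% phosphatidylcholine in dodecane; acceptor 50% DMSO in buffer. Incubated 5 h at room temperature with shaking. Donor and acceptor quantified by LC-UV at 280 nm and Papp calculated. Three plates on different days.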

[5] = Metabolic stability in human liver microsomes at 50 uM after 60 mins in presence of NADPH-generating system by LC-UV-MS analysis; format: ADME, Microsome; details: read-out: Stability
In short: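 Compound at 50 μM final (DMSO ≤2%) incubated with human liver microsomes (0.2 mg/mL) and NADPH-generating system in 125 mM phosphate buffer pH 7.4, 37 °C, 60 min. Remaining compound measured by LC-ESI-MS in positive ion mode, with UV at 280 nm.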

West Nile virus [6] = test: Antiviral activity against West Nile virus; format: functional, organism-based; in short: as §2
[7] = target: T2, ATP-dependent RNA helicase DDX1 (Homo sapiens, UniProt Q92499); test: Inhibition of human DDX1 helicase activity
T2 sequence (Q92499 whole entry): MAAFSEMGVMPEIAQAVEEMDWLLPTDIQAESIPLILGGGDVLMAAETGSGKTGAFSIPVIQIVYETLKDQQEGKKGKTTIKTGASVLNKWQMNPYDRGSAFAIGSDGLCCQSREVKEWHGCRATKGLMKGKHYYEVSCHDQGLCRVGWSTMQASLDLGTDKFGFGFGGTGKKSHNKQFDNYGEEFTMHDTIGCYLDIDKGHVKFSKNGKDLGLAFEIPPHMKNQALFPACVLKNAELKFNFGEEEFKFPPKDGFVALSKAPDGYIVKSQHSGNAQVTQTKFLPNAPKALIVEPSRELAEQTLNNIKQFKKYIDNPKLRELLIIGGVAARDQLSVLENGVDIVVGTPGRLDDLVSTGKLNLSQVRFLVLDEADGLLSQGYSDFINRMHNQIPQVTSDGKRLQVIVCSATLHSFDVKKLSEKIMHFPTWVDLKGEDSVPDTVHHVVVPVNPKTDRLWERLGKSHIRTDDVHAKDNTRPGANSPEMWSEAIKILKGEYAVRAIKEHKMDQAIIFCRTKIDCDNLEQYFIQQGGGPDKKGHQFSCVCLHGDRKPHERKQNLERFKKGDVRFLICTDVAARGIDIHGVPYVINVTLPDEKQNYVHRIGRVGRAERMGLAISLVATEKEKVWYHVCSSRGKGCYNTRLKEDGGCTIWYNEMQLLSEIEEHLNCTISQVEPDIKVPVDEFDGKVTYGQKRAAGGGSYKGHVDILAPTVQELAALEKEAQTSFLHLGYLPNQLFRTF

[8] = target: T1, ATP-dependent RNA helicase DDX3X; test: Competitive inhibition of full length His-tagged human DDX3X expressed in Escherichia coli assessed as reduction in DDX3X helicase activity using 0.024 uM FAM-labeled double stranded RNA as substrate after 40 mins by FRET assay relative to control; in short: as §1
[9] = target: T1, ATP-dependent RNA helicase DDX3X; test: Competitive inhibition of full length His-tagged human DDX3X expressed in Escherichia coli assessed as reduction in DDX3X helicase activity using 0.1 uM FAM-labeled double stranded RNA as substrate after 40 mins by FRET assay relative to control; in short: as §1
[10] = target: T1, ATP-dependent RNA helicase DDX3X; test: Competitive inhibition of human full length His-tagged DDX3X helicase activity expressed in Escherichia coli using FAM-labeled double stranded RNA as substrate at 0.1 uM after 40 mins by fluorescence assay; in short: as §1

T1 sequence (O00571 2-662 limits assumed): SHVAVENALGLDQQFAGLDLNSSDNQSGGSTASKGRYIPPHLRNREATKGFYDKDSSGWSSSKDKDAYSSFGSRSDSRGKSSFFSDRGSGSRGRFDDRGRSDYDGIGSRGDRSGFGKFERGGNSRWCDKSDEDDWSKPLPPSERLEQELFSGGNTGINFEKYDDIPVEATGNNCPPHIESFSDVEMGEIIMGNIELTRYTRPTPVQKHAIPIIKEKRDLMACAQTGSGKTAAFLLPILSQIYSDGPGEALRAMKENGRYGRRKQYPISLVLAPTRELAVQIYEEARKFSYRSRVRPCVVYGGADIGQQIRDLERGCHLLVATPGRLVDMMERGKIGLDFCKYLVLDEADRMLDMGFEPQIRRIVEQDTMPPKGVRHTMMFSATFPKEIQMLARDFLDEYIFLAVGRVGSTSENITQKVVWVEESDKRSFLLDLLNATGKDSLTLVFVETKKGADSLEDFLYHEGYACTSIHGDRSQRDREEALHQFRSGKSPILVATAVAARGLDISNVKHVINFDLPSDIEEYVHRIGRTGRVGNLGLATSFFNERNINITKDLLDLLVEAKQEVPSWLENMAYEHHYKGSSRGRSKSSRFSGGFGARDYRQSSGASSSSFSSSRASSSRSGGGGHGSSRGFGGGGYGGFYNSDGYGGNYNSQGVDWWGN

inhibition [1] | EC50 (West Nile virus [3]) | Papp [4] | remaining at 1 h, 50 µM [5] | SMILES | CC50 at 72 h [2] | other results
59% | 39.9 µM |  |  | CCCCc1cn(-c2cccc(S(=O)(=O)Nc3ccccc3C)c2)nn1 | > 200 µM | 
80% |  |  |  | CCCCc1cn(-c2cccc(S(=O)(=O)Nc3ccc(OC)cc3)c2)nn1 |  | 
98% | 13 µM | 0.44 ×10⁻⁶ cm/s | 96% | CCOCc1cn(-c2cccc(S(=O)(=O)Nc3cccc4cnccc34)c2)nn1 | > 200 µM | 
 |  |  |  | C[C@@]1(O)[C@H](O)[C@@H](CO)O[C@H]1n1cnc2c(N)ncnc21 |  | EC50 (West Nile virus [6]): 5.1 µM
67% |  |  |  | COCCc1cn(-c2cccc(S(=O)(=O)Nc3ccccc3C(F)(F)F)c2)nn1 |  | 
41% |  |  |  | O=S(=O)(Nc1ccccc1C(F)(F)F)c1cccc(-n2cc(-c3ccccc3)nn2)c1 |  | 
99% | 55 µM | 0.68 ×10⁻⁶ cm/s | 98% | CCCCc1cn(-c2cccc(S(=O)(=O)Nc3cccc4cnccc34)c2)nn1 | > 200 µM | IC50 [7]: > 200 µM
83% | 2.3 µM | 0.1 ×10⁻⁶ cm/s | 95.6% | CCCCc1cn(-c2cccc(S(=O)(=O)Nc3ccccc3O)c2)nn1 | > 200 µM | ID50 [8]: 0.3 µM; ID50 [9]: 2.2 µM; ID50 [10]: 20 µM
98% |  |  |  | CCCCc1cn(-c2cccc(S(=O)(=O)Nc3ccccc3OC)c2)nn1 |  | 
96% |  |  |  | CC(C)CCc1cn(-c2cccc(S(=O)(=O)Nc3ccccc3C(F)(F)F)c2)nn1 |  | 
98% | 120 µM | < 0.1 ×10⁻⁶ cm/s | 98.3% | O=[N+]([O-])c1cccc(S(=O)(=O)Nc2ccccc2O)c1 | 175 µM | IC50 [7]: > 200 µM
 |  |  |  | C[C@@]1(O)[C@H](O)[C@@H](CO)O[C@H]1n1ccc2c(N)ncnc21 [BETA-2'-C-METHYL-7-DEAZA-ADENOSINE] |  | EC50 (West Nile virus [6]): 4.5 µM
